Columns and labels:
[1] = folding enthalpy; higher = less favourable; fluorescence melt of hairpins on a sequencing array, two-state fit; details: sodium 0.088 M
Method in brief: (§1)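 Library hairpins on a sequenced MiSeq flow cell carried annealed Cy3 and quencher oligos, and their Cy3 fluorescence was imaged in 50 mM Na-HEPES pH 8.0 with 25 mM NaCl, in 2.5 °C steps up to 60 °C. Signals were normalised to Cy3 before quenching and to control constructs. Melting temperature and folding enthalpy were obtained from bootstrapped two-state fits, combined by inverse-variance weighting across four replicates, and the fitted temperatures were then raised by 9.35 °C to match UV melts.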

[2] = melting temperature; fluorescence melt of hairpins on a sequencing array, two-state fit, raised by 9.35 °C to match UV melts; details: sodium 0.088 M
Method in brief: as §1

Sequence	folding enthalpy [1] [kcal/mol]	Tm [2] [°C]
GGCTTAGGAAACTAAACC ((.((((....)))).))	-15.7	31.8
GCGTGTGGAAACATACGC ((((.((....)).))))	-39	58.8
GGGAGGGGAAACCTTCCC ((((.((....)).))))	-25.1	50
GCTTGGCGAAAGCCTAGC (((.(((....))).)))	-41.9	57.6
GAGCACGAAAGTGATCTC ((((((....)))..)))	-23.7	57.1
GCGACACGAAAGTGACGC (((.(((....))).)))	-38.7	68.5
GATCATCTTATGATC ((((((...))))))	-34.7	49.8
GAACACGAAAGTGTATTC ((((((....)))..)))	-9.83	33.6
GATCCGAGACCGGATC ((((((....))))))	-36.6	54.4
GGTCGATCGAAAGATACC (((..(((....))))))	-6.77	26.2
GATCGCATATGCGATC ((((((....))))))	-33.8	68.8
GAGGACGAAAGTCGCCTC ((((((....)))..)))	-14.9	38.9
GCTTACGGAAACGCAAGC ((((.((....)).))))	-44.1	46
GATCGAGGAAACTTGGTC ((.(.((....)).).))	-8.03	22.6
GATATAACGAAAGTTATC (((..(((....))))))	-15.6	30.6
GATCAGATCACTGATC ((((((....))))))	-28.6	49.9
GATTGTACGAAAGTAATC (((..(((....))))))	-18.7	28.1
GTAGTCGAAAGACCTAC ((((((....))).)))	-18.9	36.8
GCCGCGCGAAAGCGCCGC ((.((((....)))).))	-16.6	59.7
GGAATCGGAAACAATTCC (((((.(....).)))))	-27.8	32.6
GATCCGAATCCGGATC ((((((....))))))	-38.5	55.8
GTCCGATCGAAAGATGAC (((..(((....))))))	-10.7	28.3
GGATACGAAAGTAATCC ((((((....))).)))	-27	44.6

Sequence	folding enthalpy [1] [kcal/mol]	Tm [2] [°C]
GATCAACGTCTTGATC ((((((....))))))	-30.9	42.6
GTTGGTGGAAACACCAGC (.(((((....))))).)	-21.5	50.6
GGTTTCGAAAGAACGACC ((((((....)))..)))	-14.4	29.6
GCAACGGGAAACTGTTGC (((((.(....).)))))	-40.8	55.6
GTTTGCGAAAGCAATAAC ((((((....)))..)))	-12.6	34.5
GTGCGTGGAAACATGCAC ((((.((....)).))))	-48.5	58.4
GCCATCGGAAACGATGAC (.(((((....))))).)	-16	48.6
GACTGCGAAAGCATGTC ((((((....))).)))	-23.1	54.5
GACAGAGGAAACCCTGTC (((((.(....).)))))	-32.9	42.5
GATCTACGTGTAGATC ((((((....))))))	-48.5	55.2
GACCGCGAAAGCGTGGTC ((((((....)))..)))	-18.6	50.9
GGGGTGTCGAAAGACCCC (((..(((....))))))	-30.4	58.7
GCAGAGCGAAAGCACAGC ((.(.((....)).).))	-15.6	42.9
GTGGATGGAAACATCTAC ((.((((....)))).))	-31	46.8
GCATCGGCGAAAGCCTGC (((..(((....))))))	-15.2	39.8
GATCCGGTGCCGGATC ((((((....))))))	-59.2	58
GACCGCCGAAAGGCAGTC (((.(((....))).)))	-20.9	54.3
GATCGTGGACACGATC ((((((....))))))	-40.2	65.6
GGGTGTCGAAAGACTCCC (((.(((....))).)))	-42.3	58.3
GGTTCTGGAAACAGAATC (.(((((....))))).)	-34.2	45
AGTCCGAAAGGACT (((((....)))))	-18.7	68.1
GATCCCGAAAGGGTATC ((((((....))).)))	-15.8	45.5
GATCGTATTTACGATC ((((((....))))))	-42.5	57.6

— the array DNA melting data of Ke et al. (doi:10.1101/2024.01.08.574731)
